Experiment: Laboratory safety in RSV-infected infants
Format: in vivo, human
Procedure, shortened: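 Clinical laboratory tests were run in RSV-infected infants (>1 to ≤24 months) given oral drug or placebo once daily for 7 days. Abnormalities were graded with the DMID Pediatric Toxicity Tables (November 2007 version). Patients were followed for 28 days after randomisation.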

## CS(=O)(=O)CCCn1c(Cn2c(=O)n(CC(F)(F)F)c3ccncc32)cc2cc(Cl)ccc21 [JNJ-53718678]
All cohorts, n=37
  Hemoglobin Grade 1 (treatment-emergent worst toxicity grade): 2 (5) no. (%)
  Hemoglobin Grade 2 (treatment-emergent worst toxicity grade): 1 (3) no. (%)
  Hyperkalemia Grade 1 (treatment-emergent worst toxicity grade): 10 (27) no. (%)
  Hyperkalemia Grade 2 (treatment-emergent worst toxicity grade): 2 (5) no. (%)
  Hypoglycemia Grade 1 (treatment-emergent worst toxicity grade): 3 (8) no. (%)
  Hyponatremia Grade 2 (treatment-emergent worst toxicity grade): 3 (8) no. (%)
All, n=26
  Eosinophils/leukocytes: Above (treatment-emergent nongraded abnormality): 7 (27) no. (%)
  Eosinophils/leukocytes: Below (treatment-emergent nongraded abnormality): 1 (4) no. (%)
  Lymphocytes/leukocytes: Above (treatment-emergent nongraded abnormality): 6 (23) no. (%)
  Lymphocytes/leukocytes: Below (treatment-emergent nongraded abnormality): 1 (4) no. (%)
  Monocytes/leukocytes: Above (treatment-emergent nongraded abnormality): 5 (19) no. (%)
  Monocytes/leukocytes: Below (treatment-emergent nongraded abnormality): 3 (12) no. (%)
  Neutrophils/leukocytes: Above (treatment-emergent nongraded abnormality): 1 (4) no. (%)
  Neutrophils/leukocytes: Below (treatment-emergent nongraded abnormality): 6 (23) no. (%)
All, n=33
  Urea: Above (treatment-emergent nongraded abnormality): 1 (3) no. (%)
  Urea: Below (treatment-emergent nongraded abnormality): 5 (15) no. (%)
All, n=35
  Bicarbonate: Above (treatment-emergent nongraded abnormality): 3 (9) no. (%)
  Bicarbonate: Below (treatment-emergent nongraded abnormality): 6 (17) no. (%)
  Eosinophils: Above (treatment-emergent nongraded abnormality): 7 (20) no. (%)
  Eosinophils: Below (treatment-emergent nongraded abnormality): 0 no. (%)
All, n=36
  Lymphocytes: Above (treatment-emergent nongraded abnormality): 6 (17) no. (%)
  Lymphocytes: Below (treatment-emergent nongraded abnormality): 0 no. (%)
All, n=37
  Alkaline phosphatase: Above (treatment-emergent nongraded abnormality): 2 (5) no. (%)
  Alkaline phosphatase: Below (treatment-emergent nongraded abnormality): 3 (8) no. (%)
  Chloride: Above (treatment-emergent nongraded abnormality): 5 (14) no. (%)
  Chloride: Below (treatment-emergent nongraded abnormality): 1 (3) no. (%)
  Erythrocytes: Above (treatment-emergent nongraded abnormality): 4 (11) no. (%)
  Erythrocytes: Below (treatment-emergent nongraded abnormality): 3 (8) no. (%)
  Leukocytes: Above (treatment-emergent nongraded abnormality): 6 (16) no. (%)
High (cohorts 1d,2c,3c), n=4
  Eosinophils/leukocytes: Above (treatment-emergent nongraded abnormality): 1 (25) no. (%)
  Eosinophils/leukocytes: Below (treatment-emergent nongraded abnormality): 0 no. (%)
  Lymphocytes/leukocytes: Above (treatment-emergent nongraded abnormality): 1 (25) no. (%)
  Lymphocytes/leukocytes: Below (treatment-emergent nongraded abnormality): 0 no. (%)
  Monocytes/leukocytes: Above (treatment-emergent nongraded abnormality): 0 no. (%)
  Monocytes/leukocytes: Below (treatment-emergent nongraded abnormality): 0 no. (%)
  Neutrophils/leukocytes: Above (treatment-emergent nongraded abnormality): 0 no. (%)
  Neutrophils/leukocytes: Below (treatment-emergent nongraded abnormality): 0 no. (%)
High (cohorts 1d,2c,3c), n=8
  Bicarbonate: Above (treatment-emergent nongraded abnormality): 0 no. (%)
  Bicarbonate: Below (treatment-emergent nongraded abnormality): 3 (38) no. (%)
  Eosinophils: Above (treatment-emergent nongraded abnormality): 0 no. (%)
  Eosinophils: Below (treatment-emergent nongraded abnormality): 0 no. (%)
High (cohorts 1d,2c,3c), n=9
  Alkaline phosphatase: Above (treatment-emergent nongraded abnormality): 0 no. (%)
  Alkaline phosphatase: Below (treatment-emergent nongraded abnormality): 0 no. (%)
  Chloride: Above (treatment-emergent nongraded abnormality): 0 no. (%)
  Chloride: Below (treatment-emergent nongraded abnormality): 0 no. (%)
  Erythrocytes: Above (treatment-emergent nongraded abnormality): 0 no. (%)
  Erythrocytes: Below (treatment-emergent nongraded abnormality): 1 (11) no. (%)
  Hemoglobin Grade 1 (treatment-emergent worst toxicity grade): 0 no. (%)
  Hemoglobin Grade 2 (treatment-emergent worst toxicity grade): 0 no. (%)
  Hyperkalemia Grade 1 (treatment-emergent worst toxicity grade): 1 (11) no. (%)
  Hyperkalemia Grade 2 (treatment-emergent worst toxicity grade): 1 (11) no. (%)
  Hypoglycemia Grade 1 (treatment-emergent worst toxicity grade): 3 (33) no. (%)
  Hyponatremia Grade 2 (treatment-emergent worst toxicity grade): 1 (11) no. (%)
  Leukocytes: Above (treatment-emergent nongraded abnormality): 3 (33) no. (%)
  Lymphocytes: Above (treatment-emergent nongraded abnormality): 1 (11) no. (%)
  Lymphocytes: Below (treatment-emergent nongraded abnormality): 0 no. (%)
  Urea: Above (treatment-emergent nongraded abnormality): 0 no. (%)
  Urea: Below (treatment-emergent nongraded abnormality): 0 no. (%)
Low (cohorts 1a,2a,3a), n=9
  Eosinophils/leukocytes: Above (treatment-emergent nongraded abnormality): 2 (22) no. (%)
  Eosinophils/leukocytes: Below (treatment-emergent nongraded abnormality): 0 no. (%)
  Lymphocytes/leukocytes: Above (treatment-emergent nongraded abnormality): 2 (22) no. (%)
  Lymphocytes/leukocytes: Below (treatment-emergent nongraded abnormality): 0 no. (%)
  Monocytes/leukocytes: Above (treatment-emergent nongraded abnormality): 2 (22) no. (%)
  Monocytes/leukocytes: Below (treatment-emergent nongraded abnormality): 2 (22) no. (%)
  Neutrophils/leukocytes: Above (treatment-emergent nongraded abnormality): 0 no. (%)
  Neutrophils/leukocytes: Below (treatment-emergent nongraded abnormality): 3 (33) no. (%)
  Urea: Above (treatment-emergent nongraded abnormality): 1 (11) no. (%)
  Urea: Below (treatment-emergent nongraded abnormality): 1 (11) no. (%)
Low (cohorts 1a,2a,3a), n=11
  Bicarbonate: Above (treatment-emergent nongraded abnormality): 1 (9) no. (%)
  Bicarbonate: Below (treatment-emergent nongraded abnormality): 0 no. (%)
Low (cohorts 1a,2a,3a), n=12
  Alkaline phosphatase: Above (treatment-emergent nongraded abnormality): 1 (8) no. (%)
  Alkaline phosphatase: Below (treatment-emergent nongraded abnormality): 0 no. (%)

Source: publication PMC7744997 (Clinical Infectious Diseases: An Official Publication of …, 2020)
